pKd: −log10 of the molar value. Peptide text beside a SMILES is read from it. * marks the point of attachment. Cbz = O=C(OCc1ccccc1)*
What was measured:
[1] = molecular target: TRIB3 (immobilized on CM5 sensor chips) (UniProt Q96RU7); test: SPR
[2] = tested on: AEC2s; assay type: cell-based, mouse; conditions: 3D Matrigel co-culture with MLg2908 cells, Day 14, n = 3
Method in brief: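 Mouse AEC2s were sorted as DAPI-negative, lineage-negative, EpCAM-positive cells from lineage-depleted lung cells. 5 × 10^3 cells were embedded in Matrigel/DMEM (1:1) with 2 × 10^5 MLg2908 cells in Transwell inserts. Lower-chamber DMEM contained ITS, 10% FBS and antibiotics, changed daily. On Day 14, colonies above a size cutoff were counted by microscopy. CFE = colonies / input AEC2s.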

[3] = tested on: mBLM-challenged mice; test: MX69; assay type: in vivo, mouse; conditions: n = 5
Method in brief: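 Mice under avertin anaesthesia (400 mg/kg i.p.) received intratracheal bleomycin, 1 U/kg in LPS-free PBS, six times at 14-day intervals. The MDM2 inhibitor was given at 100 mg/kg/day i.p. for 3 days after every challenge and for 3 days before sacrifice. Read-outs: Slug immunoblot in sorted AEC2s (GAPDH loading control), right-lung hydroxyproline, Masson staining, and AEC2 colony-forming efficiency.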

[4] = tested on: SLUG degradation in AEC2s; test: SLUG degradation in AEC2s with cycloheximide plus 3MA or MG132; assay type: cell-based, mouse; conditions: CHX 10 μg/mL with 3 MA 5 mmol/L or MG132 10 μmol/L

UniProt Q96RU7, sequence (Q96RU7 whole entry): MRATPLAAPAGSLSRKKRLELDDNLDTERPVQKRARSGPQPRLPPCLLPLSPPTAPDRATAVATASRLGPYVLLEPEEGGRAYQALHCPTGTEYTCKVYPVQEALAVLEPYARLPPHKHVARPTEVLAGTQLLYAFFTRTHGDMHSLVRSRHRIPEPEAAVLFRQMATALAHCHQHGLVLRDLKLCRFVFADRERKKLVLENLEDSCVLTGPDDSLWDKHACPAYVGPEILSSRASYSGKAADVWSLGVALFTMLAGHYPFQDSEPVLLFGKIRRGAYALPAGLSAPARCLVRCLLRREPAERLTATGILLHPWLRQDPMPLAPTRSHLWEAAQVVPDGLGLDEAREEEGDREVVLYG

MR2 (from UniProt Q00987 460-470) (peptide)
pKd [1]: 7.34

C[S+]([O-])c1ccc(-c2nc(-c3ccncc3)c(-c3ccc(F)cc3)[nH]2)cc1 (stereo not shown) [SB203580]
CFE of AEC2s [2]: decreased

Oc1c2ccccc2c2c3c(cccc13)N=N2 [SP600125]
CFE of AEC2s [2]: decreased

Cc1ccc(NS(=O)(=O)c2ccc3c(c2)C2C=CCC2C(c2ccc(C(=O)O)cc2)N3)cc1C (stereo not shown) [MX69]
level of Slug in AEC2s ([3]; AEC2s isolated from fibrotic mice but not control mice, immunoblot): increased
protein level of MDM2 in AEC2s ([3]; AEC2s isolated from fibrotic mice, immunoblot): decreased
capacity of AEC2s mediated LAR (colony-forming efficiency) ([3]; AEC2s sorted from MX69 treated mBLM mice): further declined

CC(C)C[C@@H](C=O)NC(=O)[C@H](CC(C)C)NC(=O)[C@H](CC(C)C)NC(=O)OCc1ccccc1 [MG132] (Cbz-Leu-Leu-Leu-aldehyde)
SLUG degradation [4]: suppressed

— article PMC10150180 (Acta Pharmaceutica Sinica. B, 2023)
